Data published in ChEMBL document CHEMBL1122715, “beta-Lapachone: synthesis of derivatives and activities in tumor models” (1984).
In brackets after ≈: the same amount, converted by molar mass.

Legend:
Mus musculus = assay: Maximum tolerated dose (MTD, po) in uninfected NMRI mice
[1] = test system: Avian myeloblastosis virus; assay: In vitro inhibition of RNA dependent DNA polymerase of Avian myeloblastosis virus (AMV); format: functional; details: read-out: ED50
How it was run: (§1)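 Reverse transcriptase activity assayed with poly(rA)·oligo(dT) or poly(rC)·oligo(dG) template-primer (20 μg/mL) and [³H]dTTP or [³H]dGTP substrate (20 μM, […]); inhibition read as loss of labelled nucleotide incorporation.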

[2] = test system: Rauscher murine leukemia virus; assay: In vitro inhibition of RNA dependent DNA polymerase of Rauscher leukemia virus (RLV); format: functional; details: read-out: ED50
How it was run: as §1

Compound	MTD (Mus musculus) [mg/kg]	EC50 [1] [µg/mL]	EC50 [2] [µg/mL]
CC1(c2ccccc2)CCC2=C(O1)c1ccccc1C(=O)C2=O (stereo unspecified)	>2500	2 (≈ 6.57 µM)	2 (≈ 6.57 µM)
CCC1(C)CCC2=C(O1)c1ccccc1C(=O)C2=O (stereo unspecified)	125	< 2	
O=C1C(=O)c2ccccc2C2=C1CCC1(CCCCC1)O2	>2500	3 (≈ 10.6 µM)	
CC1(C)CCC2=C(O1)c1ccccc1C(=O)C2=O [LAPACHONE]	1250	< 2	< 2
CCC1(CC)CCC2=C(O1)c1ccccc1C(=O)C2=O	2500	2 (≈ 7.4 µM)	
O=C1C(=O)c2ccccc2C2=C1CCC1(CCCC1)O2	>2500	3 (≈ 11.2 µM)	
O=C1C(=O)c2ccccc2C2=C1CCC(c1ccccc1)O2 (stereo unspecified)	>2500	< 2	
O=C1C(=O)c2ccccc2C2=C1CCC1(CCCCCC1)O2		15 (≈ 50.6 µM)	
Cc1ccc2c(c1)C(=O)C(=O)C1=C2OC(C)(C)CC1	>2500		
CC1(C)CCC2=C(O1)c1ccc(Cl)cc1C(=O)C2=O	>2500		
COc1cc2c(cc1OC)C1=C(CCC(C)(C)O1)C(=O)C2=O	>1250	5 (≈ 16.5 µM)	
